# Reference: ChEMBL document CHEMBL2401652 (J Med Chem, 2013)
# The source made the active and inactive calls. The rule behind the calls is not given here.
# Key:
# [1] = Binding affinity to DNA (unknown origin) at 100 uM after 2 hrs by UV-Vis absorption spectroscopic analysis
# Method in brief: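 DNA (100 μg/mL; stock 1.0 mg/mL in 50 mM Tris-HCl pH 7.5, 50 mM NaCl) with ligand fixed at 100 μM; incubated at 37 °C, then diluted six-fold; absorbance scanned 220–350 nm at 25 °C, 1 cm quartz cell; 260 nm band monitored.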
# PANC-1 [2] = assay: Induction of apoptosis in human PANC1 cells assessed as PARP cleavage at 50 uM after 24 hrs by Western blot analysis; format: functional, cell-based
# Method in brief: (§1)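 Cells (1.5 × 10^6) treated 24 h at 25 or 50 μM; 50 μg protein per lane on 10% SDS-PAGE, nitrocellulose, 2% TBS-BSA block, primary antibody overnight at 4 °C, HRP secondary, ECL detection; β-actin loading control; untreated controls in parallel.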
# T98G [3] = assay: Induction of apoptosis in human T98G cells assessed as PARP cleavage at 50 uM after 24 hrs by Western blot analysis; format: functional, cell-based
# Method in brief: (§2)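 Cells (1.5 × 10^6) exposed 24 h to compound (25 or 50 μM). 50 μg protein per lane resolved on 10% SDS-PAGE and transferred to nitrocellulose. Membrane blocked in 2% TBS-BSA, then probed with primary antibody overnight at 4 °C and HRP secondary. Detection by ECL, with β-actin as loading control. Untreated control run in parallel.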
# PANC-1 [4] = assay: Induction of apoptosis in human PANC1 cells assessed as procaspase-9 cleavage at 50 uM after 24 hrs by Western blot analysis; format: functional, cell-based; method in brief: as §2
# PANC-1 [5] = assay: Induction of apoptosis in human PANC1 cells assessed as procaspase-8 cleavage at 50 uM after 24 hrs by Western blot analysis; format: functional, cell-based; method in brief: as §1
# T98G [6] = assay: Induction of apoptosis in human T98G cells assessed as procaspase-9 cleavage at 50 uM after 24 hrs by Western blot analysis; format: functional, cell-based; method in brief: as §2
# PANC-1 [7] = assay: Induction of apoptosis in human PANC1 cells assessed as procaspase-7 cleavage at 50 uM after 24 hrs by Western blot analysis; format: functional, cell-based; method in brief: as §1
# T98G [8] = assay: Induction of apoptosis in human T98G cells assessed as procaspase-8 cleavage at 50 uM after 24 hrs by Western blot analysis; format: functional, cell-based; method in brief: as §2
# T98G [9] = assay: Induction of apoptosis in human T98G cells assessed as procaspase-7 cleavage at 50 uM after 24 hrs by Western blot analysis; format: functional, cell-based; method in brief: as §2
# PANC-1 [10] = assay: Downregulation of total Bid expression in human PANC1 cells at 50 uM after 24 hrs by Western blot analysis; format: functional, cell-based; method in brief: as §1
# PANC-1 [11] = assay: Downregulation of Bcl-xL expression in human PANC1 cells at 50 uM after 24 hrs by Western blot analysis; format: functional, cell-based; method in brief: as §1
# T98G [12] = assay: Downregulation of total Bid expression in human T98G cells at 50 uM after 24 hrs by Western blot analysis; format: functional, cell-based; method in brief: as §1
# T98G [13] = assay: Downregulation of Bcl-xL expression in human T98G cells at 50 uM after 24 hrs by Western blot analysis; format: functional, cell-based; method in brief: as §1
# PANC-1 [14] = assay: Induction of mitochondrial transmembrane depolarization in human PANC1 cells at 30 uM after 24 hrs by JC1 staining-based flow cytometric analysis (reference value: 2.7%); format: functional
# T98G [15] = assay: Induction of mitochondrial transmembrane depolarization in human T98G cells at 30 uM after 24 hrs by JC1 staining-based flow cytometric analysis (reference value: 10.26%); format: functional
# PANC-1 [16] = assay: Induction of apoptosis in human PANC1 cells at 30 uM after 24 hrs by dUTP-FITC staining-based TUNEL assay (reference value: 0.17%); format: functional
# T98G [17] = assay: Induction of apoptosis in human T98G cells at 30 uM after 24 hrs by dUTP-FITC staining-based TUNEL assay (reference value: 1.88%); format: functional
# PANC-1 [18] = assay: Induction of apoptosis in human PANC1 cells at 30 uM after 24 hrs by 7-AAD-based FACS flow cytometric analysis (reference value: 5.18%); format: functional
# T98G [19] = assay: Induction of apoptosis in human T98G cells at 30 uM after 24 hrs by 7-AAD-based FACS flow cytometric analysis (reference value: 5.3%); format: functional
# T98G [20] = assay: Induction of apoptosis in human T98G cells assessed as induction of DNA damage at 20 uM after 24 hrs by comet assay relative to untreated control; format: functional
# Method in brief: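 T98G cells (1 × 10^5) treated 24 h with 0 or 20 μM. About 20000 cells embedded in 0.5% low-melting agarose and lysed overnight at 4 °C at pH 10. Alkaline electrophoresis (pH 13) for 30 min at 300 mA at 4 °C, then ethidium bromide staining. Tail length (nucleus centre to tail tip) from ≥20 comets, reported as mean ± SD.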
# T98G [21] = assay: Cytotoxicity against human T98G cells assessed as growth inhibition at 50 uM by MTT assay; format: functional, cell-based; conditions: TDE = time-dependent effect
# HeLa = assay: Cytotoxicity against human HeLa cells assessed as growth inhibition after 48 hrs by MTT assay
# SW480 = assay: Cytotoxicity against human SW480 cells assessed as growth inhibition after 48 hrs by MTT assay; conditions: SW480, 48 h
# NCI-H23 = assay: Cytotoxicity against human NCI-H23 cells assessed as growth inhibition after 48 hrs by MTT assay; conditions: NCI-H23, 48 h
# HCT-116 = assay: Cytotoxicity against human HCT116 cells assessed as growth inhibition after 48 hrs by MTT assay; conditions: HCT-116, 48 h
# A549 = assay: Cytotoxicity against human A549 cells assessed as growth inhibition after 48 hrs by MTT assay; conditions: A549, 48 h
# [22] = Cytotoxicity against human Panc 10.05 cells assessed as growth inhibition after 48 hrs by MTT assay; conditions: Panc1005, 48 h
# PANC-1 [23] = assay: Cytotoxicity against human PANC1 cells assessed as growth inhibition after 48 hrs by MTT assay; conditions: PANC-1, 48 h
# MIA PaCa-2 = assay: Cytotoxicity against human MIAPaCa2 cells assessed as growth inhibition after 48 hrs by MTT assay; conditions: MIA PaCa-2, 48 h
# ASPC1 = assay: Cytotoxicity against human AsPC1 cells assessed as growth inhibition after 48 hrs by MTT assay; conditions: ASPC1, 48 h
# T98G [24] = assay: Cytotoxicity against human T98G cells assessed as growth inhibition after 48 hrs by MTT assay
# [25] = Cytotoxicity against human A172 cells assessed as growth inhibition after 48 hrs by MTT assay; conditions: A 172, 48 h
# [26] = Cytotoxicity against human U87MG cells assessed as growth inhibition after 48 hrs by MTT assay; conditions: U-87 MG
# [27] = Cytotoxicity against human LN229 cells assessed as growth inhibition after 48 hrs by MTT assay; conditions: LN-229, 48 h
# [28] = Cytotoxicity against human U373MG cells assessed as growth inhibition after 48 hrs by MTT assay; conditions: U373 MG
# K562 = assay: Cytotoxicity against human K562 cells assessed as growth inhibition after 48 hrs by MTT assay; conditions: K562, 48 h
# REH = assay: Cytotoxicity against human REH cells assessed as growth inhibition after 48 hrs by MTT assay
# MOLT-4 = assay: Cytotoxicity against human MOLT4 cells assessed as growth inhibition after 48 hrs by MTT assay; conditions: MOLT-4, 48 h
# [29] = Cytotoxicity against human CEMC-7 cells assessed as growth inhibition after 48 hrs by MTT assay; conditions: CEMC-7, 48 h
# MOLT-3 = assay: Cytotoxicity against human MOLT3 cells assessed as growth inhibition after 48 hrs by MTT assay; conditions: MOLT-3, 48 h
structure (smiles),measurement,setting,value
CC(C)=CCC[C@]1(C)C=Cc2c(c(C)cc3c2[nH]c2ccccc23)O1,Activity,[1],Active
same,Activity,PANC-1 [2],Active
same,Activity,T98G [3],Active
same,Activity,PANC-1 [4],Active
same,Activity,PANC-1 [5],Active
same,Activity,T98G [6],Active
same,Activity,PANC-1 [7],Active
same,Activity,T98G [8],Active
same,Activity,T98G [9],Active
same,Activity,PANC-1 [10],Active
same,Activity,PANC-1 [11],Active
same,Activity,T98G [12],Active
same,Activity,T98G [13],Active
same,Activity,PANC-1 [14],15.3%
same,Activity,T98G [15],16.72%
same,Activity,PANC-1 [16],1.13%
same,Activity,T98G [17],9.58%
same,Activity,PANC-1 [18],17.06%
same,Activity,T98G [19],10.13%
same,Activity,T98G [20],inactive
same,growth inhibition (GI),T98G [21],tde
same,IC50,HeLa,25 µM
same,IC50,SW480,25 µM
same,IC50,NCI-H23,25 µM
same,IC50,HCT-116,25 µM
same,IC50,A549,25 µM
same,IC50,[22],25 µM
same,IC50,PANC-1 [23],25 µM
same,IC50,MIA PaCa-2,25 µM
same,IC50,ASPC1,25 µM
same,IC50,T98G [24],25 µM
same,IC50,[25],25 µM
same,IC50,[26],25 µM
same,IC50,[27],25 µM
same,IC50,[28],25 µM
same,IC50,K562,25 µM
same,IC50,REH,25 µM
same,IC50,MOLT-4,25 µM
same,IC50,[29],25 µM
same,IC50,MOLT-3,25 µM
